Measured values published in article PMC8248410 (Chemmedchem, 2021).
Where a SMILES comes first, the peptide text is derived from it.

System: HIV‐1NL4‐3
Experiment: SEAP reporter cell HIV‐1 infection assay
Type: cell-based
Details: running text on Table 1 data; compared with P6‐2
Outline: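 CEMx174 indicator cells carrying SEAP under SIV LTR control, grown in RPMI 1640 with 10 % heat‑inactivated FCS, glutamine, penicillin and streptomycin. Peptides added to cells before HIV‑1 NL4‑3, which came from 293T transfection supernatant harvested at 48 h and filtered. SEAP activity in supernatant read 3 days post‑infection by commercial kit. Mean and SEM of ≥3 independent experiments; IC50 from fitted curves.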

Row | Compound | HIV‐1 inhibitory activity, result in words
1 | Ac-LCDCPNGPWAWVPAFCQAVG-OH (cysteine pairing not given here) [P6‐2‐9] | approximately tenfold loss
2 | CC(=O)N[C@@H](CC(C)C)C(=O)N[C@@H](CS)C(=O)N[C@@H](CC(=O)O)C(=O)N[C@@H](CS)C(=O)N1CCC[C@H]1C(=O)N[C@@H](CC(N)=O)C(=O)NCC(=O)N1CCC[C@H]1C(=O)N[C@@H](Cc1c[nH]c2ccccc12)C(=O)N[C@H](C(=O)N[C@@H](Cc1c[nH]c2ccccc12)C(=O)N[C@@H](C)C(=O)N1CCC[C@H]1C(=O)N[C@@H](C)C(=O)N[C@@H](Cc1ccccc1)C(=O)N[C@@H](CS)C(=O)N[C@@H](CCC(N)=O)C(=O)N[C@@H](C)C(=O)N[C@H](C(=O)NCC(=O)O)C(C)C)C(C)C [P6‐2‐11] (Ac-LCDCPNGPWVWAPAFCQAVG-OH) | approximately tenfold loss
